Source: ChEMBL document CHEMBL1147721, “Identification of new diamine scaffolds with activity against Mycobacterium tuberculosis” (J Med Chem, 2006)
Values after ≈ are worked out from the molar mass of the structure shown. Active and inactive are the calls of the source. The calls are words filed in the database; no cut-off is given here.

What was measured:
[1] = tested on: Mycobacterium tuberculosis; experiment: Antimycobacterial activity against Mycobacterium tuberculosis by broth microdilution assay; format: functional
Procedure, shortened: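 MIC by broth microdilution against M. tuberculosis. Library mixtures were screened unpurified, and active wells were deconvoluted and re-tested as individual compounds. Purified compounds (≥95%) were tested from 10 mM methanol stocks. INH, rifampicin and EMB were controls.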

HepG2 [2] = experiment: Cytotoxicity against human HepG2 cell line by MTS assay; format: functional, cell-based
HepG2 [3] = experiment: Selectivity index, IC50 for human HepG2 cell line/MIC for Mycobacterium tuberculosis; format: functional
Procedure, shortened: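 SI = IC50/MIC: HepG2 IC50 from the MTS assay divided by the M. tuberculosis MIC from broth microdilution.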

Mus musculus = experiment: Reduction in body weight of C3H mouse infected with 10^6 CFU of Mycobacterium tuberculosis H37Rv at 10 mg/kg, po after 20 days; format: functional; set-up: scale not given: the % may be the effect or the level left
Procedure, shortened: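 Rapid-progression model: C3H mice infected iv with 10^6 CFU M. tuberculosis H37Rv. Oral gavage at 10 mg/kg daily (dose not optimised) started day 7 and ran 10 days. Body weight was monitored from day 0, 6 mice per group. Controls were uninfected, infected untreated, and INH 25 mg/kg.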

[4] = tested on: Mycobacterium tuberculosis; experiment: Antimycobacterial activity against recombinant Mycobacterium tuberculosis containing Rv0341 promoter by luciferase assay; format: functional; set-up: concentration or dose not given beside the values
Procedure, shortened: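 Recombinant M. tuberculosis carrying the Rv0341 promoter fused to firefly luciferase was treated and luminescence read. Activity is given as percent of EMB activity (EMB = 100%). In screening, luminescence above 1.5-fold the untreated background counted as active.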

[5] = tested on: Mycobacterium tuberculosis; experiment: Reduction in CFU in C57BL/6 mouse infected with 10^5 CFU of Mycobacterium tuberculosis H37Rv at 10 mg/kg after 20 days; format: functional
Procedure, shortened: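 Low-dose chronic TB mouse model with M. tuberculosis H37Rv. Treatment began 20 days after infection: 10 mg/kg daily by oral gavage, 5 days/week for four weeks. INH 25 mg/kg was the positive control. Organ CFU were compared with infected untreated mice.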

Row | Compound | MIC [1] [µM] | IC50 (HepG2 [2]) [µM] | Selectivity index (HepG2 [3]) | Activity (Mus musculus) [%] | Activity [4] | Log10 cfu [5]
1 | CCOc1ccccc1CN1CCCN(Cc2ccccc2OCC)CC1 | 1.56 (≈ 0.575 µg/mL) | 71 | 46 | 21 | 70% | –
2 | C1CCC2CC(N3CCCN(C4CCC5CCCCC5C4)CC3)CCC2C1 (mixture of isomers) | 1.56 | 54 | 35 | – | 127% | –
3 | Clc1ccc(C(c2ccccc2)N2CCN(C3CCC4CCCCC4C3)CC2)cc1 (stereo not drawn) | 6.25 (≈ 2.64 µg/mL) | 47 | 8 | – | inactive | –
4 | CC1(C)C2CC=C(CN3CCCN(CC4=CCC5CC4C5(C)C)CC3)C1C2 | 3.13 (≈ 1.15 µg/mL) | – | 35 | – | 113% | –
5 | NNC(=O)c1ccncc1 [ISONIAZID] | – | – | – | – | – | 3.5
6 | COc1ccccc1CN1CCN(C(c2ccccc2)c2ccc(Cl)cc2)CC1 (stereo not drawn) | 6.25 (≈ 2.54 µg/mL) | 65 | 10 | – | inactive | –
7 | COc1ccccc1CN1CCCN(Cc2ccccc2OC)CC1 | 6.25 (≈ 2.13 µg/mL) | – | 17 | – | 138% | –
8 | Fc1ccc(N2CCN(C3CCC4CCCCC4C3)CC2)cc1 (stereo not drawn) | 12.5 (≈ 3.96 µg/mL) | 86 | 7 | – | 157% | –
9 | Fc1ccccc1N1CCN(C2CCC3CCCCC3C2)CC1 (stereo not drawn) | 12.5 (≈ 3.96 µg/mL) | 70 | 6 | – | 145% | –
10 | CC1(C)C2CC=C(CN3CCN(Cc4ccccc4)CC3)C1C2 (stereo not drawn) | 6.25 (≈ 1.94 µg/mL) | 64 | 10 | – | inactive | –
11 | C1CN(C2C3CC4CC(C3)CC2C4)CCN(C2C3CC4CC(C3)CC2C4)C1 (stereo not drawn) | 1.56 (≈ 0.575 µg/mL) | – | 84.6 | 12 | 126% | 0.7
12 | c1ccc(COc2ccc(CN3CCN(Cc4ccccc4)CC3)cc2)cc1 | 6.25 (≈ 2.33 µg/mL) | 54 | 9 | 12 | inactive | 1
13 | C=C(C)[C@@H]1CC=C(CN2CCN(Cc3ccccc3)CC2)CC1 | 3.13 (≈ 0.972 µg/mL) | 60 | 19 | – | inactive | –
14 | c1ccc(COc2ccc(CN3CCCN(Cc4ccc(OCc5ccccc5)cc4)CC3)cc2)cc1 | 3.13 (≈ 1.54 µg/mL) | 56 | 18 | – | inactive | –
15 | C=C(C)[C@@H]1CC=C(CN2CCCN(CC3=CC[C@@H](C(=C)C)CC3)CC2)CC1 | 6.25 (≈ 2.3 µg/mL) | 81 | 13 | – | inactive | –
16 | C1CCCC(N2CCCN(C3CCCCCCC3)CC2)CCC1 | 1.56 (≈ 0.5 µg/mL) | 74 | 47 | – | 81% | –
